Experimental data taken from PMC8364871 (Clinical cancer research : an official journal of the …, 2021).

Columns and labels:
SOX11-DNA interaction = target: T1, SOX11-DNA interaction (Homo sapiens, UniProt P35716); test: Fluorescence anisotropy; type: biochemical; details: 20 μM of compound
T1 sequence (P35716 49-117 limits assumed): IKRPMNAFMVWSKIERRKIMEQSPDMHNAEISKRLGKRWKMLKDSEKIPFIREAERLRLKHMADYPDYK
How it was run: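 Fluorescence anisotropy read at fluorescein excitation/emission wavelengths to follow SOX11–DNA binding in the presence of test compound. Unlabeled DNA served as the competitive positive control. Read-out: percent inhibition of DNA binding.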

MCL cell lines = test: Activity in MCL cell lines; type: cell-based, human
[1] = tested on: DNA (topoisomerase I relaxation of supercoiled plasmid DNA); test: Topoisomerase-based DNA unwinding assay; type: biochemical; details: 20 μM
MCL patients = details: cited from earlier work; for duration of response: MCL patients
[2] = tested on: pBTK in JeKo-1, Z-138, Mino and JVM-2; test: PhosphoFlow pBTK-Y223, all four MCL cell lines; type: cell-based, human; details: 24 hours; 1 μM and 10 μM Ibrutinib (Figure 5B)
(His)6-SOX11-DBD = target: T2, (His)6-SOX11-DBD (Homo sapiens, UniProt P35716); test: Surface plasmon resonance binding to immobilized SOX11-DBD; details: 25 °C
T2 sequence (P35716 49-117 limits assumed): T1 sequence (P35716 49-117 limits assumed)

SOX11 DBD = details: cited from earlier work

**Q.** For Cc1cc2nc3c(=O)[nH]c(=O)nc-3n(C[C@H](O)[C@H](O)[C@H](O)COP(=O)(O)OP(=O)(O)OC[C@H]3O[C@@H](n4cnc5c(N)ncnc54)[C@H](O)[C@@H]3O)c2cc1C [Flavitan], which “inhibition of DNA binding” value (SOX11-DNA interaction) is on record?
**A.** > 50%

**Q.** What about the “activity in MCL cell lines” value (MCL cell lines) of the same molecule?
**A.** inactivity in MCL cell lines

**Q.** Which “direct DNA binding / interference with DNA unwinding activity of topoisomerase I” value [1] does the source give for C=CC(=O)N1CCC[C@@H](n2nc(-c3ccc(Oc4ccccc4)cc3)c3c(N)ncnc32)C1 [Ibrutinib] here?
**A.** do not directly bind DNA

**Q.** And the duration of response (MCL patients)?
**A.** 17.5 months

**Q.** And the overall response rate (MCL patients; relapsed MCL patients)?
**A.** 60%

**Q.** What about the “pBTK level in all four cell lines” value [2] of the same molecule?
**A.** reduced pBTK level in all four cell lines

**Q.** For O=C(O)c1c(O)cccc1CCc1ccc2ccccc2c1 [Sm4], which “binding affinity to SOX11-DBD (SPR)” value ((His)6-SOX11-DBD) is on record?
**A.** displayed expected affinities

**Q.** And the “concentration inhibiting SOX11 DBD” value (SOX11 DBD)?
**A.** sub-millimolar concentrations

**Q.** For CC1(C)CCC(CN2CCN(c3ccc(C(=O)NS(=O)(=O)c4ccc(NCC5CCOCC5)c([N+](=O)[O-])c4)c(Oc4cnc5[nH]ccc5c4)c3)CC2)=C(c2ccc(Cl)cc2)C1 [Venetoclax], which duration of response (MCL patients) is on record?
**A.** 14 months
